Results: ChEMBL document CHEMBL1137584, “Constrained 7-fluorocarboxychromone-4-aminopiperidine based Melanin-concentrating hormone receptor 1 antagonists: the effects of chirality on substituted indan-1-ylamines” (Bioorg Med Chem Lett, 2007)

What was measured:
[1] = biological target: Melanin-concentrating hormone receptor (Homo sapiens, UniProt Q969V1+Q99705); test: Inhibition of MCH-mediated calcium release in IMR-32 cells; format: functional, cell-based
[2] = biological target: Voltage-gated inwardly rectifying potassium channel KCNH2 (Homo sapiens, UniProt Q12809); test: Displacement of 3H-dofetilide from hERG-expressing HEK membrane homogenates
[3] = biological target: Melanin-concentrating hormone receptor 1 (Homo sapiens, UniProt Q99705); test: Displacement of 125I-MCH from MCH-R1 expressed in IMR-32 cells; format: cell-based
[4] = test system: Mus musculus; test: Plasma Cmax in DIO mice after 10 mg/kg peroral dose; format: ADME, organism-based; design: dose 10 mg/kg, route oral; details: in vivo, po
Summary of the method: (§1)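 Single oral dose, 10 mg/kg in 1% Tween 80/water, to DIO mice; plasma and brain sampled over time. Cmax = average of the three mice with highest concentrations ± SEM. Mean concentration data fitted multi-exponentially; AUC0-t by linear trapezoidal rule, extrapolated to infinity with Ct/β added.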

[5] = test system: Mus musculus; test: Brain AUC in DIO mice after 10 mg/kg peroral dose; format: ADME, organism-based; design: dose 10 mg/kg, route oral; details: in vivo, po; summary of the method: as §1
[6] = test system: Mus musculus; test: Plasma AUC in DIO mice after 10 mg/kg peroral dose; format: ADME, organism-based; design: dose 10 mg/kg, route oral; details: in vivo, po; summary of the method: as §1
[7] = test system: Mus musculus; test: (§2) Half-life in plasma of DIO mice after 10 mg/kg peroral dose; format: ADME, organism-based; design: dose 10 mg/kg, route oral; details: in vivo, po; summary of the method: as §1
[8] = Brain Cmax in DIO mice after 10 mg/kg peroral dose; format: ADME, organism-based; design: dose 10 mg/kg, route oral; details: mouse, po; summary of the method: as §1
[9] = as §2; format: ADME, organism-based; design: dose 10 mg/kg, route oral; details: mouse, plasma, po; summary of the method: as §1

Sequence of Melanin-concentrating hormone receptor 1 (Q99705 whole entry): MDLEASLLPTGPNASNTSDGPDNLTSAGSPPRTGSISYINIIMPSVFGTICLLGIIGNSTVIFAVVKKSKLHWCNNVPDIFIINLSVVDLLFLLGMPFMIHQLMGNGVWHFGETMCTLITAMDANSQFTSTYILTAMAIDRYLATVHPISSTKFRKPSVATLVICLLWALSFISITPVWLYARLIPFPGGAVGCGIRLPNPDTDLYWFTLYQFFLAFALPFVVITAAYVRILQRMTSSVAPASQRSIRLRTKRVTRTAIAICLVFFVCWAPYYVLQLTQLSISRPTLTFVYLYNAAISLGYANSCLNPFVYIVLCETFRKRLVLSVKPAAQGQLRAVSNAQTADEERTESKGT
Sequence of Voltage-gated inwardly rectifying potassium channel KCNH2 (Q12809 whole entry): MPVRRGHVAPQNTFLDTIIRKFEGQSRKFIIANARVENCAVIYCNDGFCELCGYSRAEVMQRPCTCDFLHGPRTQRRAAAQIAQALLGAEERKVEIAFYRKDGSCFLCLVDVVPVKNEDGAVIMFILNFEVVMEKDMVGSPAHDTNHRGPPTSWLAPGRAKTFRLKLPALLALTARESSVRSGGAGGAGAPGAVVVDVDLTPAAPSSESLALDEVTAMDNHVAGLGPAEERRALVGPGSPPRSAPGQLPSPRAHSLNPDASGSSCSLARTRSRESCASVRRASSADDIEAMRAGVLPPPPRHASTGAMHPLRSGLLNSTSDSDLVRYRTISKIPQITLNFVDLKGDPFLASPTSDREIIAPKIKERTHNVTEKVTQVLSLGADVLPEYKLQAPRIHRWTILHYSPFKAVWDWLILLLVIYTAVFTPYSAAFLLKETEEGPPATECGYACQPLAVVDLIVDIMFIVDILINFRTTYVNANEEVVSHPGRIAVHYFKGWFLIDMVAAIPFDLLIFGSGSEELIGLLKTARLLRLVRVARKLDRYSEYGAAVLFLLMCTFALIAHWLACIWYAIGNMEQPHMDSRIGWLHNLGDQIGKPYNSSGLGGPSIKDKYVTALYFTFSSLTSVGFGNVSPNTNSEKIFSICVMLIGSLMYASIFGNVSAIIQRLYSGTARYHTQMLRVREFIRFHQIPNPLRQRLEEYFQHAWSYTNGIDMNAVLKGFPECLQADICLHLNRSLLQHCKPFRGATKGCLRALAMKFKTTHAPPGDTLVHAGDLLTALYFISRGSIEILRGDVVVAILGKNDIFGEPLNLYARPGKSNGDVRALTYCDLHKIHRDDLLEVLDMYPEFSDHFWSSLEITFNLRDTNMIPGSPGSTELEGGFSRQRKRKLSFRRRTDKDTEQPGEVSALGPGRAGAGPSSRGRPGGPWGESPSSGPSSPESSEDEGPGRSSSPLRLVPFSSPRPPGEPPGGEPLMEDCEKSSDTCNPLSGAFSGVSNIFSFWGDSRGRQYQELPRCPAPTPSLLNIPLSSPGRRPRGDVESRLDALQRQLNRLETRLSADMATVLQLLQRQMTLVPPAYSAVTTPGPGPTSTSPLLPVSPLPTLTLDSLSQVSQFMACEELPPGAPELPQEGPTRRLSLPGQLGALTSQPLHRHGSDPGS

Row | SMILES | IC50 [1] | IC50 [3] | Cmax [4] | AUC [5] | AUC [6] | T1/2 [7] | Cmax [8] | half-life [9] | IC50 [2]
1 | O=C(NC1CCN(C2CCc3c2ccc2c3OCO2)CC1)c1cc(=O)c2ccc(F)cc2o1 (centres undefined) | 2750 nM | 76 nM | – | – | – | – | – | – | 5860 nM
2 | CC(=O)Nc1ccc2c(c1)C(N1CCC(NC(=O)c3cc(=O)c4ccc(F)cc4o3)CC1)CC2 (single isomer, unassigned; (+)) | > 10000 nM | 2570 nM | 1410 ng/mL | 0.043 µg·h/g | 3760 ng·h/mL | 1.3 h | 17 ng/g | – | –

More lines, main results first:

Row | IC50 [1] | IC50 [3] | Cmax [4] | AUC [5] | AUC [6] | T1/2 [7] | Cmax [8] | half-life [9] | SMILES | IC50 [2]
3 | 173 nM | 11 nM | – | – | – | – | – | – | O=C(NC1CCN(C2CCc3cc4oc(=O)[nH]c4cc32)CC1)c1cc(=O)c2ccc(F)cc2o1 (centres undefined) | 25000 nM
4 | 95 nM | 21 nM | – | – | – | – | – | – | O=C1COc2cc3c(cc2N1)C(N1CCC(NC(=O)c2cc(=O)c4ccc(F)cc4o2)CC1)CC3 (centres undefined) | 14600 nM
5 | 26 nM | 4 nM | 14600 ng/mL | 0 µg·h/g | 41600 ng·h/mL | – | – | 2.3 h | CC(=O)Nc1ccc2c(c1)C(N1CCC(NC(=O)c3cc(=O)c4ccc(F)cc4o3)CC1)CC2 (single isomer, unassigned; (-)) | –
6 | 56 nM | 3 nM | – | – | – | – | – | – | CC(=O)Nc1ccc2c(c1)C(N1CCC(NC(=O)c3cc(=O)c4ccc(F)cc4o3)CC1)CC2 (stereo in doubt; 16) | –
